Data as given in ChEMBL document CHEMBL1221214, “Cytosporone B is an agonist for nuclear orphan receptor Nur77” (Nat Chem Biol, 2008).
≈ marks a conversion by molar mass, not a printed value. Calls of active or inactive are those of the source. The rule behind the calls is not given here.

What was measured:
[1] = target: Nuclear receptor subfamily 4immunitygroup A member 1 (Homo sapiens, UniProt P22736, Y453A); assay: Binding affinity to Nur77 Y453A mutant expressed in human BGC823 cells; assay type: cell-based, BGC-823
Nuclear receptor subfamily 4immunitygroup A member 1 (Homo sapiens, UniProt P22736, Y453A), sequence (P22736 whole entry Y453A): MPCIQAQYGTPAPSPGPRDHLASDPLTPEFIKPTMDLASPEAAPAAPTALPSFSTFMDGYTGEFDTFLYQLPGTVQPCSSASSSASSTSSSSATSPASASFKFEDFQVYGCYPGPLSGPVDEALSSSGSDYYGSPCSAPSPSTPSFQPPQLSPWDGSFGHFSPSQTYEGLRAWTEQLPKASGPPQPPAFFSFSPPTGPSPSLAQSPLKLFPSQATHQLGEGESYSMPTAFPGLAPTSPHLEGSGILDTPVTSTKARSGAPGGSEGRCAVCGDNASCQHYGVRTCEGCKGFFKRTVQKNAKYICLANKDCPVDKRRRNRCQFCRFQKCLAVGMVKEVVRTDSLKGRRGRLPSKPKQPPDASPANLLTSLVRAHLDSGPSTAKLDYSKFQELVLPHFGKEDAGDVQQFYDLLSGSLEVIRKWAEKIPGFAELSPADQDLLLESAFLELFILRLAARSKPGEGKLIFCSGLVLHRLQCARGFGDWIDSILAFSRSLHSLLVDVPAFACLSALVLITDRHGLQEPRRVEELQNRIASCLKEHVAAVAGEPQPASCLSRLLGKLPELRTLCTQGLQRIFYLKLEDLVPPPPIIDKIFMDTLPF

[2] = target: T1, Nuclear receptor subfamily 4immunitygroup A member 1 (Homo sapiens, UniProt P22736); assay: Binding affinity to GST-tagged nuclear orphan receptor Nur77 at 25 degC by fluorescence quenching analysis
T1 sequence (P22736 whole entry): as the sequence (P22736 whole entry Y453A) above, with A453Y counted along it
In short: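 GST-Nur77 intrinsic fluorescence (emission maximum 336 nm) monitored while increasing Csn-B amounts were added; inner-filter contribution estimated with GST alone and subtracted to give corrected quenching curves.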

[3] = target: T1, Nuclear receptor subfamily 4immunitygroup A member 1; assay: Binding affinity to nuclear orphan receptor Nur77 assessed as conformational change in receptor by CD spectroscopic
BGC-823 = assay: Induction of mitochondria translocation of Nur77 from nucleus in human BGC823 cells transfected with GFP-Nur77 pretreated with 1 ng/ml leptomycin B at 5 ug/ml after 12 hrs using […] by confocal microscope; assay type: functional, cell-based
[4] = tested on: Mycobacterium tuberculosis; assay: Antimicrobial activity against Mycobacterium tuberculosis; assay type: functional, organism-based
Staphylococcus aureus = assay: Antimicrobial activity against Staphylococcus aureus; assay type: functional, organism-based
Saccharomyces cerevisiae = assay: Antimicrobial activity against Saccharomyces cerevisiae; assay type: functional, organism-based

Compound | Kd [1] [nM] | Activity [2] | Activity [3] | Activity (BGC-823) | IC50 [4] [µg/mL] | IC50 (Staphylococcus aureus) [µg/mL] | IC50 (Saccharomyces cerevisiae) [µg/mL]
CC1=C(/C=C/C(C)=C\C=C\C(C)=C\C(=O)O)C(C)(C)CCC1 [ALITRETINOIN] | 810 |  |  |  |  |  | 
CCCCCCCC1OC(=O)Cc2cc(O)cc(O)c21 (configuration not stated) [CYTOSPORONE C] |  | inactive | inactive | inactive | 62.5 (≈ 225 µM) | 50 (≈ 180 µM) | 12.5 (≈ 44.9 µM)
